From ChEMBL document CHEMBL1122586, “Cytochrome P-455 nm complex formation in the metabolism of phenylalkylamines. 8. Stereoselectivity in metabolic intermediary complex formation with a series of chiral 2-substituted 1-phenyl-2-aminoethanes” (J Med Chem, 1984)

What was measured:
[1] = Apparent Michaelis-Menten constant (Km (app)) for the metabolic intermediary complex formation was reported.; type: ADME; conditions: read-out: Km app
Summary of the method: (§1)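 Liver microsomes from male Sprague-Dawley rats (200–240 g) pretreated with phenobarbital ip (three daily injections of 80, then 40 mg/kg on day 4), isolated by gel filtration. Incubation at 25 °C, 1 mg/mL protein, 50 mM potassium phosphate pH 7.5, 10 mM MgCl2, with substrate. Started by NADPH. ΔA455–490 per μmol P-450 versus time read by difference spectroscopy. Vmax(obsd) and Km(app) come from linear plots over a defined substrate range.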

[2] = Compound was tested for the maximal velocity of metabolic intermediary complex formation; type: ADME; summary of the method: as §1

CCC[C@H](N)Cc1ccccc1.Cl
Km [1]: 32 µM | Vmax [2]: 9.1

CCCC[C@H](N)Cc1ccccc1.Cl
Km [1]: 21 µM | Vmax [2]: 10.5

CCC[C@@H](N)Cc1ccccc1.Cl
Km [1]: 28 µM | Vmax [2]: 5.1

C[C@@H](N)Cc1ccccc1.Cl
Km [1]: ~270 µM | Vmax [2]: ~ 1.5

CCCC[C@@H](N)Cc1ccccc1.Cl
Km [1]: 16 µM | Vmax [2]: 5.7

C[C@H](N)Cc1ccccc1.Cl
Km [1]: ~280 µM | Vmax [2]: ~ 1.6

CCC(N)Cc1ccccc1.Cl (stereo unspecified)
Km [1]: 30 µM | Vmax [2]: 4

CC[C@@H](N)Cc1ccccc1.Cl
Km [1]: 23 µM | Vmax [2]: 3.2
